Measurements as given in ChEMBL document CHEMBL4513216, “Probing the Open Global Health Chemical Diversity Library for Multistage-Active Starting Points for Next-Generation Antimalarials” (ACS Infect Dis, 2020).

Assay: Toxicity liver stage against HepG2, at 10uM
Assay type: cell-based
Parameters: test concentration 10 uM, cell line HepG2-A16-CD81EGFP
Conditions: human, HepG2-A16-CD81EGFP cells; read-out: INHIBITION
In short: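 Uninfected HepG2-A16-CD81EGFP cells, 3 × 10^3 per well, 1536-well, plated on prespotted compound at 10 μM final, parasite-free screening media added to match infected plates; puromycin 10 μM positive, DMSO 0.5% negative; run in parallel with 48 h PbLuc assay at 37 °C, 5% CO2; viability by CellTiter-Glo luminescence, normalized to controls.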

Compared with `O=C1Nc2ccccc2/C1=C1\CCCCN1`, `COc1ccc(F)c(CN2CC(=O)N(c3ccccc3C)CC2C)c1` (stereo unspecified) is lower in cytotoxicity at 10 µM: 4.95% for the first, -0.757% for the second.

First: COCCNC(=O)CNC(=O)c1nc(Cc2c(Cl)cccc2Cl)no1
Second: Cc1cccc(C(=O)N2CCn3cc(CNC(=O)CC4CC4)nc3C2)n1
The cytotoxicity at 10 µM of the first is higher: 5.64% for the first, -78.4% for the second.

Compared with `COc1ccc(-c2cc3nc(CCNC(=O)C4CC4)nn3cn2)cc1`, `CCN(CC)c1ccc(-c2ccc(C)c(S(N)(=O)=O)c2)nn1` is lower in cytotoxicity at 10 µM: 8.38% for the first, -7.99% for the second.

Going from `CN(CC(=O)N(C)C)Cc1ccc(C#N)cc1F` to `CCN(CC)C(=O)CCNC(=O)N(C)Cc1ccc(SC)c(OC)c1`, the cytotoxicity at 10 µM falls from 6.56% to -7.9%.

First: CC(NC(=O)c1cccc[n+]1[O-])C1CC1 (stereo unspecified)
Second: O=C(Cc1cccnc1)NC1CCCN(CCCc2ccccc2)C1 (stereo unspecified)
The cytotoxicity at 10 µM of the first is lower: 5.31% for the first, 11.5% for the second.

Going from `CC1COCCN1C(=O)COc1ccc(Oc2ccccn2)cc1` (stereo unspecified) to `COc1cc(N2CCC(c3nccn3Cc3ccccn3)CC2)ncn1`, the cytotoxicity at 10 µM falls from -8.87% to -14.2%.

Going from `O=C(CCc1ccc(OC(F)(F)F)cc1)N1CCCS1(=O)=O` to `CCCNC(=O)CCNC(=O)N1CCC(=Cc2ccccc2)CC1`, the cytotoxicity at 10 µM falls from 3.42% to 1.47%.

Going from `CC(C)C(=O)Nc1ccc(C(O)Cn2nc(-c3cccs3)oc2=O)cc1` (stereo unspecified) to `CN(C)c1ccc(CCCNC(=O)NCC(O)c2ccsc2)cc1` (stereo unspecified), the cytotoxicity at 10 µM falls from -5.31% to -6.88%.

Compared with `CC(C)N1CCC(NC(=O)NC2CCOc3ccc(Br)cc32)CC1` (stereo unspecified), `CC(C)NC(=O)C1CCC2(CCN(Cc3cnn(C)c3)CC2)CO1` (stereo unspecified) is higher in cytotoxicity at 10 µM: -6.64% for the first, 9.67% for the second.

Going from `Cc1nnc2ccc(N3CCC4(CCOC4)C3)nn12` (stereo unspecified) to `Cc1ccc(N2CCC3(CC2)CCN(C2CCOC2)CC3)nn1` (stereo unspecified), the cytotoxicity at 10 µM rises from 4.29% to 7.67%.

Compared with `CCC(=O)Nc1cc(Br)cn(C)c1=O`, `Cc1cc(=O)c(C(=O)Nc2cccc(CCN3CCCC3)c2)c[nH]1` is higher in cytotoxicity at 10 µM: -1.34% for the first, 7.49% for the second.

First: FC(F)COc1ccccc1NCc1nnsc1Cl
Second: COc1cccc(CNC(=O)Nc2ccc3[nH]nnc3c2)c1OC
The cytotoxicity at 10 µM of the first is lower: -2.63% for the first, 3.2% for the second.

First: O=C(NCCCc1cccs1)N1CCCCC1CCO (stereo unspecified)
Second: Cc1ncccc1NC(=O)[C@@H]1C[C@@H]2CCN(Cc3cccs3)C[C@H]2O1
The cytotoxicity at 10 µM of the first is higher: 6.06% for the first, -72.9% for the second.

Going from `CC(C)C(C)NC(=O)CN1CCSCC1` (stereo unspecified) to `CC(=O)c1cc(CN2C[C@@H](CN3CCC(O)CC3)[C@@H](CO)C2)n(C)c1`, the cytotoxicity at 10 µM rises from -0.662% to 7.58%.

Going from `CCC1CCCN(S(=O)(=O)c2cnc3onc(C)c3c2)C1` (stereo unspecified) to `Cc1ccc2c(c1)OC(C)CN2C(=O)CCc1cscn1` (stereo unspecified), the cytotoxicity at 10 µM falls from 4.72% to -48.5%.

Going from `CC(C)c1nncn1CCNC(=O)c1c(O)cc(F)cc1F` to `Cc1cc(C(F)(F)F)nc(CCNC(C)Cn2cncn2)n1` (stereo unspecified), the cytotoxicity at 10 µM rises from -1.99% to 12%.

Going from `O=C(c1ccco1)N1CCCn2cnc(COCC3CC3)c2C1` to `O=C(C1CCCN(C2CCOCC2)C1)N1Cc2ccccc2C1` (stereo unspecified), the cytotoxicity at 10 µM rises from -75.9% to 2.49%.

Compared with `Cc1cnccc1N1CCN(C(=O)C2CC3(CCNCC3)CN2)CC1` (stereo unspecified), `COc1cc(C)cc(C(C(=O)O)N2CCN(C3CCCC3)CC2)c1OC` (stereo unspecified) is higher in cytotoxicity at 10 µM: -13.7% for the first, -4.27% for the second.

Compared with `CCN(CC)C(=O)[C@@H]1C[C@H](N)CN1c1noc(-c2ccccc2)n1`, `Cn1cnc2c1C(COCc1ccccc1)N(Cc1cccnc1)CC2` (stereo unspecified) is higher in cytotoxicity at 10 µM: -49.8% for the first, 9.61% for the second.

Compared with `Cc1cc(C)n(CC(C)NCCn2nc(C)c(Cl)c2C)n1` (stereo unspecified), `Cc1nc[nH]c1-c1nccn1CCN(C)S(C)(=O)=O` is lower in cytotoxicity at 10 µM: -5.44% for the first, -6.03% for the second.

First: O=C(c1cn(CCN2CCCCC2)nn1)N1CCCO1
Second: O=C(c1cn2ccsc2n1)N1CCOCC(O)(CN2CCCC2)C1 (stereo unspecified)
The cytotoxicity at 10 µM of the first is higher: 5.87% for the first, 4.6% for the second.

Compared with `Cc1nonc1CN(C)Cc1nc(-c2cccc(F)c2F)oc1C`, `CC(C)n1nc(Cn2cccn2)c2c1CN(CC1CCOC1)C2` (stereo unspecified) is higher in cytotoxicity at 10 µM: -2.71% for the first, 7.13% for the second.

Compared with `CN(C)C(=O)[C@@H]1CCO[C@@H]2CCN(c3ncccn3)C[C@@H]21`, `Fc1cnc(N2CC[C@@H]3CN(Cc4ccncc4)CCO[C@@H]3C2)nc1` is lower in cytotoxicity at 10 µM: 8.31% for the first, 5.38% for the second.
